Results from article PMC2865030 (Biochemical Journal, 2008).

Target: yeast Hsp90 M705V
Experiment: ITC of TPR-domain proteins with yeast Hsp90 M705V
Format: binding
Conditions: 300 μM CHIP injected into 30 μM yeast Hsp90 M705V, 30 °C, pH 8.0
Outline: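 ITC: mouse CHIP or yeast Tah1 (His tags cleaved) at 300 µM was titrated as 9–11 injections of 27 µl into 30 µM yeast Hsp90 M705V. Runs were at 30 °C for CHIP and 4 °C for Tah1, in 20 mM Tris/HCl pH 8.0, 1 mM EDTA, 5 mM NaCl. Data were corrected for separately measured heat of dilution and fitted by nonlinear least squares for stoichiometry, binding constant and enthalpy.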

B1: CHIP: mouse C-terminal of Hsp70-interacting protein, TPR-domain co-chaperone involved in ubiquitylation of chaperone-bound client proteins (protein)
chain: MKGKEEKEGGARLGTGGGGSPDKSPSAQELKEQGNRLFVGRKYPEAAACYGRAITRNPLVAVYYTNRALCYLKMQQPEQALADCRRALELDGQSVKAHFFLGQCQLEMESYDEAIANLQRAYSLAKEQRLNFGDDIPSALRIAKKKRWNSIEERRIHQESELHSYLTRLIAAERERELEECQRNHEGHEDDGHIRAQQACIEAKHDKYMADMDELFSQVDEKRKKRDIPDYLCGKISFELMREPCITPSGITYDRKDIEEHLQRVGHFDPVTRSPLTQEQLIPNLAMKEVIDAFISENGWVEDY
modifications: left off: His-PreScission tag, end not stated, cleaved
Kd: 6.7 ± 0.62 µM
